Measured values from ChEMBL document CHEMBL1938359, “Pyrrolo[1,2-b]pyridazines, pyrrolo[2,1-f]triazin-4(3H)-ones, and related compounds as novel corticotropin-releasing factor 1 (CRF₁) receptor antagonists” (Bioorg Med Chem, 2012).
Calls of active or inactive are those of the source. No cut-off for these calls is given here.

Columns and labels:
[1] = molecular target: T1, Corticotropin-releasing factor receptor 1 (Homo sapiens, UniProt P34998); experiment: Displacement of [125I]CRF from human CRF1 receptor expressed in CHO-K1 cells after 2 hrs by gamma counter; type: cell-based
T1 sequence (P34998 whole entry): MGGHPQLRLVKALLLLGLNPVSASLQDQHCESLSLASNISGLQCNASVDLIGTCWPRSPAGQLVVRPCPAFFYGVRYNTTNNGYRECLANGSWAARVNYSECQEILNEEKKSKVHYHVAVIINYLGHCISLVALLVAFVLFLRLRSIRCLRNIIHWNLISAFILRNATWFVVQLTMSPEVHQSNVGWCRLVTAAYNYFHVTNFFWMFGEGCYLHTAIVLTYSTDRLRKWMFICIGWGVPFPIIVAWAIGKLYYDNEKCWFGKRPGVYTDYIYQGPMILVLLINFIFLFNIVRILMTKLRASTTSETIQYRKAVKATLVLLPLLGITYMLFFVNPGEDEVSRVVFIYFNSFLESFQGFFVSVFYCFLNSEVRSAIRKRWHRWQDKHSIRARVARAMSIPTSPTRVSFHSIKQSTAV
How it was run: (§1)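 Crude membranes came from CRF1-expressing CHO-K1 cells, homogenized in 50 mmol/l Tris–HCl with 10 mmol/l MgCl2, 2 mmol/l EDTA and aprotinin, then spun at 10,000 g. Membranes were incubated 2 h at room temperature with 0.5 nmol/l 125I human/rat CRF (added solution) and test compound (1–10000 nmol/l). Bound ligand was separated by centrifugation and washed with PBS/0.01% Triton X-100, then counted by γ-counter. Nonspecific binding was defined with 1 µmol/l unlabeled CRF. IC50 was taken from concentration–response curves.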

[2] = molecular target: T1, Corticotropin-releasing factor receptor 1; experiment: Antagonist activity at human CRF1 receptor expressed in CHO-K1 cells assessed as CRF-stimulated cAMP accumulation by enzyme immunoassay; type: functional, cell-based; conditions: read-out: EC50 (the source's name)
How it was run: (§2)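 CHO-K1 cells expressing CRF1 were seeded at 1 × 10^4 cells/well and incubated overnight, then washed twice with F-12. They were preincubated 10 min at 37 °C in F-12 containing 1 mmol/l IBMX. Test compound (1–10000 nmol/l) and 10 nmol/l CRF (final concentration not stated) were added, followed by 15 min at 37 °C. Cells were chilled and cAMP measured by enzyme immunoassay after blank subtraction. IC50 was taken from concentration–response curves.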

[3] = Half life in rat at 1 mg/kg, iv; type: ADME, organism-based; parameters: dose 1 mg/kg, route intravenous; conditions: in vivo
How it was run: (§3)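 Fasted male rats received a single 1 mg/kg dose, either iv in saline with 30% HP-β-CD or po in saline with 0.5% MC (n = 4 each). Jugular blood was taken by heparinized syringe (iv: 2 min–72 h; po: 1–72 h) and spun to plasma stored at −70 °C. AUC, Cmax, Tmax, T1/2, Vss and CL were derived from plasma concentration–time courses. F = dose-normalized AUCpo/AUCiv × 100.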

[4] = tested on: Rattus norvegicus; experiment: Anxiolytic activity against swin-stress-induced anxiety-like behavior in po dosed Sprague-Dawley rat assessed as increase in time spent in open arms after 1 hr by plus-maze test; type: functional, organism-based
How it was run: (§4)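 Male Sprague-Dawley rats (230–280 g) received oral vehicle (0.5% MC) or compound 1 h before testing. They were forced to swim 120 s in 22 ± 2 °C water (25 cm deep) and dried. Each rat was placed at the maze centre facing a closed arm and video-tracked for 5 min. Time in and entries into open arms were scored. Non-stressed controls were included. Data are mean ± S.E., with n=16 per group. Dunnett test versus vehicle.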

[5] = Half life in rat at 1 mg/kg, po; type: ADME, organism-based; parameters: dose 1 mg/kg, route oral; conditions: in vivo; how it was run: as §3
[6] = molecular target: T2, Corticotropin-releasing factor receptor 1 (Rattus norvegicus, UniProt P35353); experiment: Displacement of [125I]CRF from rat CRF1 receptor expressed in CHO-K1 cells after 2 hrs by gamma counter; type: cell-based; conditions: in the assay text read “in brain membranes” for “expressed in CHO-K1 cells”; how it was run: as §1
T2 sequence (P35353 whole entry): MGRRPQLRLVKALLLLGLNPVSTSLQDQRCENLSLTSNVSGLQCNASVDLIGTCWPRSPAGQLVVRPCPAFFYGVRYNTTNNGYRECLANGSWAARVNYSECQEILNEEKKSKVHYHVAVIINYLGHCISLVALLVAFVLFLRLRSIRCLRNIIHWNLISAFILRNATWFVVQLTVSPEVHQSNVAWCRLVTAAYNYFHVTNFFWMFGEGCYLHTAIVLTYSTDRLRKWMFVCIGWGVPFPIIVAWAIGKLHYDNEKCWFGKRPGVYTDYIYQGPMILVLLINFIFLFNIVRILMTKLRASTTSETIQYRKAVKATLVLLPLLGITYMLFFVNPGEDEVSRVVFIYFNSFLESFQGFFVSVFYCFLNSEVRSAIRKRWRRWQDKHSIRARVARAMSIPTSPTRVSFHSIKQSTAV

[7] = AUC (infinity) in rat at 1 mg/kg, iv; type: ADME, organism-based; parameters: time infinity, dose 1 mg/kg, route intravenous; conditions: plasma
How it was run: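 Fasted male rats given a single 1 mg/kg intravenous dose in saline with 30% HP-β-CD (w/v). Heparinized jugular-vein blood was drawn pre-dose and at 2, 5, 15 and 30 min and 1, 2, 3, 4, 8, 24, 48 and 72 h. Plasma was separated by centrifugation and stored at -70 °C. AUC was derived from the plasma concentration–time course.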

[8] = Tmax in rat at 1 mg/kg, po; type: ADME, organism-based; parameters: dose 1 mg/kg, route oral; conditions: in vivo; how it was run: as §3
[9] = tested on: Rattus norvegicus; experiment: Anxiolytic activity against swin-stress-induced anxiety-like behavior in Sprague-Dawley rat assessed as increase in time spent in open arms at 10 mg/kg, po after 1 hr by plus-maze test; type: functional, organism-based; parameters: dose 10 mg/kg; how it was run: as §4
[10] = Cmax in rat at 1 mg/kg, po; conditions: in vivo
[11] = Total clearance in rat at 1 mg/kg, iv; type: ADME, organism-based; parameters: dose 1 mg/kg, route intravenous; conditions: in vivo; how it was run: as §3
[12] = AUC (infinity) in rat at 1 mg/kg, po; type: ADME, organism-based; parameters: time infinity, dose 1 mg/kg, route oral; conditions: plasma
How it was run: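 Fasted male rats dosed orally once at 1 mg/kg in saline with 0.5% MC (w/v). Heparinized jugular-vein blood was taken at 1, 2, 4, 6, 8, 24, 48 and 72 h. Plasma was obtained by centrifugation and kept at -70 °C. AUC came from the plasma concentration–time profile.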

[13] = Oral bioavailability in rat at 1 mg/kg; type: ADME, organism-based; conditions: in vivo; how it was run: as §3
[14] = molecular target: T2, Corticotropin-releasing factor receptor 1; experiment: Antagonist activity at rat CRF1 receptor expressed in CHO-K1 cells assessed as CRF-stimulated cAMP accumulation by enzyme immunoassay; type: functional, cell-based; how it was run: as §2
[15] = Volume of distribution at steady state in rat at 1 mg/kg, iv; type: ADME, organism-based; parameters: dose 1 mg/kg, route intravenous; conditions: in vivo, read-out: Vdss; how it was run: as §3
[16] = tested on: Rattus norvegicus; experiment: Anxiolytic activity against swin-stress-induced anxiety-like behavior in Sprague-Dawley rat assessed as increase in time spent in open arms at 3 mg/kg, po after 1 hr by plus-maze test; type: functional, organism-based; parameters: dose 3 mg/kg; how it was run: as §4

Structure (SMILES)	IC50 [1] [nM]	IC50 [2] [nM]	also measured
CCC(C)c1cc(C)n2nc(-c3ccc(OC)cc3Cl)n(C)c(=O)c12 (centres undefined)	4.9	1.1	–
CCC(CC)c1cc(C)n2nc(-c3ccc(OC)cc3C)[nH]c(=O)c12	149	688	–
CCC(CC)c1cc(C)n2nc(-c3ccc(OC)cc3C)n(C(C)C)c(=O)c12	19.2	5.1	–
CCC(CC)c1cc(C)n2nc(-c3ccc(OC)cc3C)n(CC)c(=O)c12	9.7	1.2	–
CCC(CC)c1cc(C)n2nc(-c3c(C)cc(OC)cc3C)n(C)c(=O)c12	2	0.6	–
CCC(CC)c1cc(C)n2nc(-c3cnc(OC(F)F)cc3C)n(C)c(=O)c12	–	3.2	half-life [3]: 4.3 h; Activity [4]: Dose-dependent effect; half-life [5]: 2.4 h; IC50 [6]: 8.4 nM; AUC(0-inf) [7]: 518 ng·h/mL; Tmax [8]: 1 h; Activity [9]: Active; Cmax [10]: 21.5 ng/mL; clearance [11]: 34.7 mL/min/kg; AUC(0-inf) [12]: 70.2 ng·h/mL; bioavailability [13]: 13.5%; EC50 [14]: 2.6 nM; Vd [15]: 2.95 L/kg
CCC(CC)c1cc(C)n2nc(-c3cc4c(cc3C)OCO4)c(C)cc12	18.3	2.5	–
CCC(CC)c1cc(C)n2nc(-c3ccc(OC)cc3Cl)n(C3CC3)c(=O)c12	5.9	1	–
CCC(C)c1cc(C)n2nc(-c3c(C)cc(OC)cc3C)n(C)c(=O)c12 (centres undefined)	4.2	3.5	–
COc1cc(C)c(-c2nn3c(C)cc(C(C)C)c3c(=O)n2C)c(C)c1	13.1	4.5	–
CCC(C)c1cc(C)n2nc(-c3ccc(OC)cc3C)n(C)c(=O)c12 (centres undefined)	5	2.4	–
COc1ccc(-c2nn3c(C)cc(C(C)C)c3c(=O)n2C)c(Cl)c1	8.7	7.4	–
CCC(CC)c1cc(C)n2nc(-c3ccc(OC)cc3C)c(C)cc12	–	4.9	Activity [16]: Active
CCC(CC)c1cc(C)n2nc(-c3ccc(OC)cc3C)n(CC(C)C)c(=O)c12	111	47.2	–
CCC(CC)c1nc(C)n2nc(-c3ccc(OC)cc3C)c(C)cc12	122	566	–
CCc1cc(OC)c(OC)cc1-c1nn2c(C)cc(C(CC)CC)c2cc1C	8.9	1.9	–
CCC(CC)c1cc(C)n2nc(-c3ccc(OC)cc3Cl)n(CC)c(=O)c12	4.6	0.7	–
CCC(CC)c1cc(C)n2nc(-c3ccc(OC)nc3C)n(C)c(=O)c12	3.8	1.1	–

Structure (SMILES)	IC50 [1] [nM]	IC50 [2] [nM]	also measured
CCC(CC)c1cc(C)n2nc(-c3cnc(N(C)C)cc3C)c(C)cc12	7.4	11.5	–
CCC(CC)c1cc(C)n2nc(-c3ccc(C)cc3C)c(C)cc12	11.6	1.8	–
CCC(CC)c1cc(C)n2nc(-c3ccc(OC)cc3Cl)n(CCO)c(=O)c12	4.4	3.5	–
Cc1nc(N(C)C)ccc1-c1nn2c(C)cc(C(C)C)c2c(=O)n1C	131	–	–
CCC(CC)c1cc(C)n2nc(-c3ccc(OC)cc3C)n(C3CC3)c(=O)c12	5.7	3.7	–
CCOc1ccc(-c2nn3c(C)cc(C(CC)CC)c3cc2C)c(CC)c1	13.4	6.9	–
CCC(C)c1cc(C)n2nc(-c3ccc(N(C)C)nc3C)n(C)c(=O)c12 (centres undefined)	81.2	36.5	–
CCC(CC)c1nc(C)c2nc(-c3ccc(OC)cc3C)c(C)cn12	311	–	–
CCC(CC)c1cc(C)n2nc(-c3ccc(OC)cc3Cl)[nH]c(=O)c12	14.3	4	–
CCC(CC)c1cc(C)n2nc(-c3ccc(OC)cc3C)n(C)c(=O)c12	2.6	1.7	–
CCC(CC)c1cc(C)n2nc(-c3cc(C)c(C)cc3C)c(C)cc12	16.6	3.3	–
CCC(CC)c1cc(C)n2nc(-c3ccc(OC)cc3Cl)n(C)c(=O)c12	3.8	1.2	–
CCC(CC)c1cc(C)n2nc(-c3ccc(N(C)C)nc3C)n(C)c(=O)c12	7.8	5.5	–
CCC(CC)c1cc(C)n2nc(-c3ccc(OC(F)F)nc3C)n(C)c(=O)c12	4.5	0.3	–
CCC(CC)c1cc(C)n2nc(-c3ccc(OC)cc3C)n(CC3CC3)c(=O)c12	3.3	5	–
CCC(CC)c1cc(C)n2nc(-c3cnc(OC)cc3C)n(C)c(=O)c12	8.6	17.2	–
CCC(CC)c1cc(C)n2nc(-c3ccc(OC)cc3C)n(CCO)c(=O)c12	–	4.2	–
